APP 5'UTR act: activators of APP 5'UTR luciferase reporter, primary screen, SH-SY5Y cells; 1% of 190,000 active; AID 1276, 2008; activation, % at 2 µM; SH-SY5Y APP 5'UTR luciferase reporter, luminescence; zero percent = DMSO vehicle wells;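 active = activation above a set limit, based on mean plus 3 SD of controls, cut at about 140% in these data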
STAT1 act: STAT1 signaling activators, primary screen, cell-based, HTS, luciferase reporter | NIH 3T3 STAT1-luciferase reporter, IFN-gamma, luminescence; 100% = IFN-gamma alone, no compound | activation (% of control), % at 5.5 µM | 2.6% of 200,000 active | AID 932, 2007;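 active = activation above the screen-wide mean activation plus 3 SD, cut at about 130% in these data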;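 also: raw ratio to IFN-gamma control signal so 100% means no change and 0% no light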
AHR act: AHR activators, primary screen, cell-based, luminescence, luciferase reporter, human. 2.5% of 320,000 active. AHR-responsive luciferase reporter cells. activation, % at 5 µM. Aryl hydrocarbon receptor (Homo sapiens), P35869; in the data active = activation above about 47%;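 also: 0% = vehicle wells and 100% = reference agonist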
Mdm2 ligase inh: MDM2-luciferase reporter signal enhancers, primary screen, MDM2 E3 ligase inhibitor project, cell-based, luminescence, 1536-well; AID 1230, 2008; 0.11% of 210,000 active; signal enhancement, % at 5 µM; E3 ubiquitin-protein ligase Mdm2 (Homo sapiens), Q00987; cell-based MDM2 ubiquitination luciferase reporter, 2 h; 0 = plate control, 100 = twice control, blank-subtracted;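 active = signal enhancement of 30% or more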;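 also: luminescence tracks abundance of the self-degrading MDM2-luciferase fusion protein; higher signal means inhibition of MDM2 E3 ligase activity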
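Material: Stable MDM2–luciferase fusion reporter cells | Amount: 2000 cells seeded into each well | Dosing: One concentration, 5 µM, with 0.2% DMSO | Incubation: 4 h cell settling then 2 h compound exposure, 37 °C | Measured by: Luciferase luminescence | Read-out basis: % enhancement relative to plate controls after blank subtraction | Benchmarks: Control and blank well means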
PERK inh: block of dimerizer-induced PERK translation repression, primary screen, PERK inhibitor project, CHO PERK-DD cells, SEAP luminescence, HTS. Eukaryotic translation initiation factor 2-alpha kinase 3 (Homo sapiens), Q9NZJ5. 0.17% of 220,000 active. inhibition, % at 5.6 µM. CHO PERK-DD fusion, SEAP luminescence translation reporter. AID 1416, 2008;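 active = inhibition above the mean inhibition of all tested compounds plus 3 SD, set separately per screening campaign, cut at about 2.9% in these data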;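 also: PERK kinase domain activated by AP20187 dimerizer at 100 nM; 0% = DMSO with dimerizer and 100% = rapamycin at 8.4 µM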
Target sequence (Q9NZJ5 whole entry, looked up, the tested form may be a part): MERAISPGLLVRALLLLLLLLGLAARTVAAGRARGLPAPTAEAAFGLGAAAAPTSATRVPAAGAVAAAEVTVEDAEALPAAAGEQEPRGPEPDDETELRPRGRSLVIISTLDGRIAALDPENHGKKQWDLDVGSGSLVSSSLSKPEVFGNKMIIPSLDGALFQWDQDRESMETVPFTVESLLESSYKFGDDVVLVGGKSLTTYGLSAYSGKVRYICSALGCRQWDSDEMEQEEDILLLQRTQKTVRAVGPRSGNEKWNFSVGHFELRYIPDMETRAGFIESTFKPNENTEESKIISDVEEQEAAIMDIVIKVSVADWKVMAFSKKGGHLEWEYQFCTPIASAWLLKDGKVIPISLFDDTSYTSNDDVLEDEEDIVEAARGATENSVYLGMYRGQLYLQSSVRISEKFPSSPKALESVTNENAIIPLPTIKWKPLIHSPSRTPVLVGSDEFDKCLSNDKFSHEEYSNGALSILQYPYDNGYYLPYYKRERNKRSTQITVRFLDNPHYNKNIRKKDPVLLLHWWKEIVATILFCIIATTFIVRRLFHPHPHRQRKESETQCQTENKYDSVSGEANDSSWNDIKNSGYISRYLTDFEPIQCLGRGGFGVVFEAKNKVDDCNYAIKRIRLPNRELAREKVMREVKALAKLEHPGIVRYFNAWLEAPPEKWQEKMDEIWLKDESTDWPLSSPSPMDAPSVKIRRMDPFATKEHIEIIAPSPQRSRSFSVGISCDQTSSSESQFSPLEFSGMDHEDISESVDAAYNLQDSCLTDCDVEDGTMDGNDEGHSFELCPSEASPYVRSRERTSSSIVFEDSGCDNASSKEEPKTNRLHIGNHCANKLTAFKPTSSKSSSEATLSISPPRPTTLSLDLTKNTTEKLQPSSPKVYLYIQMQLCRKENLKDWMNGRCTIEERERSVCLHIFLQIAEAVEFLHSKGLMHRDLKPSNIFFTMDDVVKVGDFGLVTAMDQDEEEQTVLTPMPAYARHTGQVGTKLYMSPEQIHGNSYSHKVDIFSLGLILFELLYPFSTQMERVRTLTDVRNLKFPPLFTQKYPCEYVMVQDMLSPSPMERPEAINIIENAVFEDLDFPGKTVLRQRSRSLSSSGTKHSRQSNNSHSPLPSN
NF-kB expr up: activators of NF-kB expression in neurons, primary screen, cell-based, HTS; human neuronal cells, NF-kB reporter expression; hits give high values; fold change at 12.5 µM; 1.6% of 190,000 active; AID 1239, 2008; in the data active = fold change above about 3.3
Active calls of the source: *; / = no result given. Most compounds without a hit are left out; they make up all but 4.5% or so of the library.

SMILES	APP 5'UTR act	STAT1 act	AHR act	Mdm2 ligase inh	PERK inh	NF-kB expr up
Cc1cc(F)ccc1S(=O)(=O)N1CCCCC1CCNC(=O)C(=O)NCc1ccccn1 (stereo not drawn)	/	/	3	/	/	/
CSc1nc(-c2ccccc2)nc(N)c1C(C)=O	/	106	20	0	1	1.3
Cc1csc(N/N=C/c2c(F)cccc2Cl)n1	/	/	57*	/	/	/
CCn1c(=O)c(-c2nc3ccccc3[nH]2)c(O)c2ccccc21	32	121	69*	-7	0	1.4
O=[N+]([O-])c1nn(-c2ccc3c(c2)OCCO3)n(O)c1=NCc1ccccc1Cl	32	146*	0	-8	-1	2.5
Clc1ccc(-c2nnc(NC3=NCCCCC3)o2)cc1	152*	77	-4	-77	0	1.7
CN(C(=O)c1ccc2nc(N)sc2c1)c1ccccc1	/	/	22	/	/	/
CCOc1ccccc1NC(=O)CSc1nc2ccccc2c(=O)n1CC1CCCO1 (stereo not drawn)	/	/	4	/	/	/
CC(=O)Nc1c(C(=O)c2ccccc2)oc2ccccc12	-7	96	109*	4	0	1.1
O=C(COc1ccccc1[N+](=O)[O-])N/N=C/c1cccc(OC(=O)c2ccc3c(c2)OCO3)c1	48	141*	3	-6	1	2.5
COc1ccccc1NC(=O)/C=C/c1ccc2c(c1)OCO2	45	134*	8	-17	1	2.1
CC(=O)c1cc(N2CCOCC2)ccc1[N+](=O)[O-]	10	104	/	-7	1	5.6*
CCOC(=O)c1cc(S(=O)(=O)N(C)Cc2ccccc2)cn1C	/	/	1	/	/	/
CSc1nc2sc3c(c2c(=O)n1C)CCC(C)C3 (stereo not drawn)	16	110	56*	-18	0	2.1
c1ccc2oc(SCc3cn4ccccc4n3)nc2c1	125	131*	-2	-11	2	3.4*
COc1ccccc1Cn1c(-c2ccco2)nc2nc3ccccc3nc21	14	116	8	/	-1	/
COc1ccc(OC(=O)c2cccc([N+](=O)[O-])c2)c(C(=O)/C=C/c2cccs2)c1	-11	102	13	-6	0	3.4*
COc1ccccc1OCC(=O)NCCC1=CCCCC1	-1	102	7	4	0	1.3
Cc1cc(C(=O)COc2cc(F)ccc2[N+](=O)[O-])c(C)n1C1CC1	8	94	76*	12	0	1.2
O=C(Nc1ccc(NC(=O)c2ccco2)c(Cl)c1)c1ccccc1	45	125	59*	4	1	1.2
O=[N+]([O-])c1ccccc1NC(=S)N/N=C/c1ccc(O)c(O)c1	150*	148*	34	2	1	/
COc1ccc(CCNC(=O)CSC2=NS(=O)(=O)c3ccccc3N2)cc1OC	/	/	-3	/	/	/
CCOC(=O)N1CCN(C(=O)c2cccn3c(=O)c4sccc4nc23)CC1	-4	100	2	-12	0	0.88
CCOc1ccc2c(c1)OC1(CCC(C)C1)CC2=O (stereo not drawn)	/	/	2	/	/	/
Cc1ccc(CNC(=O)C2CCC(=O)N(CCc3ccc(Cl)cc3)C2)cc1 (stereo not drawn)	/	/	6	/	/	/
SMILES	APP 5'UTR act	STAT1 act	AHR act	Mdm2 ligase inh	PERK inh	NF-kB expr up
O=C(c1ccccc1)N1CCc2ccccc21	-6	95	0	-9	0	1
CCOC(=O)C1(Cc2ccccc2Cl)CCN(C(=O)c2cc(C)on2)CC1	/	/	7	/	/	/
COc1cccc(C(=O)Nc2ccc(NC(=O)C(C)(C)C)cn2)c1	138*	85	-3	-5	0	1.9
Clc1ccc(-c2nc3cnccn3c2Nc2ccc3c(c2)OCO3)cc1	-7	98	17	-8	-1	0.95
O=C(CN1CCN(S(=O)(=O)c2ccc(Br)cc2)CC1)N/N=C/c1ccc(Br)s1	12	107	-1	-6	1	0.89
CCCCNC(=O)c1onc(CSc2cccc(C)c2)c1C(=O)O	-6	103	-1	-12	0	1
O=C(Nc1cccnc1)Nc1ccc(F)c(Cl)c1	10	92	37	-10	0	1.4
CCOc1ccc(NC(=O)CCC(=O)Oc2ccc(C)cc2)cc1	/	/	3	/	/	/
O=C1CN(C(=O)/C=C/c2ccccc2)CCN1	/	/	0	/	/	/
CCOC(=O)c1c(S(=O)(=O)N2CCCC(C(=O)Nc3ccc(C)cn3)C2)c(C)n(C)c1C (stereo not drawn)	/	/	4	/	/	/
CCOc1nc(C)ccc1-c1noc(-c2ccccc2OC)n1	2	99	50*	-14	-1	1.1
Cc1ccc(N=c2sc(C)c(C)n2C)cc1	46	133*	77*	-1	1	1.9
N#CCc1ccccc1C(=O)OCC(=O)N(Cc1ccccc1)Cc1ccccc1	/	/	4	/	/	/
Cc1cc2cc3c(cc2nc1SCc1ccccn1)OCCO3	37	94	6	2	0	1.4
C=CCOC(=O)/C(=C\c1ccccc1)NC(=O)c1ccc(C)cc1	66	132*	3	-6	1	0.78
Cc1cc(N(CCO)CCO)ccc1N=Nc1cc(F)ccc1F	19	133*	39	-1	0	1.1
Cn1nnnc1SCCNCc1cccnc1	-5	100	-2	-5	3.2*	0.95
O=C(/C=C/c1ccco1)Nc1ccccc1N1CCCC1	-14	91	73*	-1	1	0.89
COc1ccc(C(=O)NCCNc2nc3cc(C)c(C)cc3cc2C)cc1	/	/	63*	/	/	/
C=CCNC(=S)N/N=C/c1ccc(-c2ccc(OC)cc2)o1	25	97	64*	-25	0	1.1
COc1ccc(/C(N)=N/OC(=O)CSc2ccccc2)cc1	98	116	-1	-13	0	5.3*
Cc1nc(N)sc1-c1csc(Nc2ncccn2)n1	177*	125	/	-23	0	2.5
C=C(C(=O)c1ccccc1)C(C)C(=C)C(=O)c1ccccc1	-41	83	-1	-9	0	8.5*
COc1ccccc1NS(=O)(=O)c1cccc(NS(=O)(=O)c2cc(C(=O)O)ccc2OC)c1	/	/	-1	/	/	/
CCOc1cc(C2NN=C(c3ccc(C)cc3)S2)ccc1O (stereo not drawn)	59	136*	12	-16	0	4.8*
Cc1cccc(N2CC(C(=O)Nc3nnc(SCC(=O)NCC4CCCO4)s3)CC2=O)c1 (stereo not drawn)	/	/	2	/	/	/
c1ccc(Sc2cnc3ccccc3n2)cc1	38	134*	2	-8	1	1.6
Cc1ccc(NC(=O)c2sc3nc[nH]c(=O)c3c2C)c(C)c1	-9	102	10	-5	1	1.3
O=C(COC(=O)C1CCC(=O)N1)Nc1ccccc1OC(F)F (stereo not drawn)	/	/	-2	/	/	/

Screening data deposited in PubChem by several laboratories.
